Experiment: Toxicity liver stage against HepG2, at 10uM
Type: cell-based
Design: test concentration 10 uM, cell line HepG2-A16-CD81EGFP
Conditions: human, HepG2-A16-CD81EGFP cells; read-out: INHIBITION
Outline: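 Uninfected HepG2-A16-CD81EGFP cells, 3 × 10^3 per well, 1536-well, plated on prespotted compound at 10 μM final, parasite-free screening media added to match infected plates; puromycin 10 μM positive, DMSO 0.5% negative; run in parallel with 48 h PbLuc assay at 37 °C, 5% CO2; viability by CellTiter-Glo luminescence, normalized to controls.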

Row | Structure (SMILES) | cytotoxicity at 10 µM [%]
1 | COc1ccccc1CNC(=O)COc1c(C)n(C)ccc1=O | -41.4
2 | COCCCNC(=O)Cc1cc(-c2ccc(Cl)cc2)on1 | -21.4
3 | O=C1CC(NS(=O)(=O)c2ccc(Br)cc2)CN1 (stereo unspecified) | -0.154
4 | O=C(NCCNc1cc(N2CCCC2)cnn1)Nc1ccccc1F | -0.367
5 | COC(=O)C1CCN(C(=O)c2cc(Br)ccc2-n2cnnn2)CC1 | 4.67
6 | O=C(Cc1cccs1)NCc1ccnc(C2CCCOC2)n1 (stereo unspecified) | 1.2
7 | c1cc2cc[nH]c2c(CC2CN(Cc3cscn3)C2)n1 | 13.8
8 | COc1ccc(Cc2noc(C3=NN(C)C(=O)CC3)n2)cc1OC | 13.3
9 | O=C(NCC1CCN(CCc2ccccc2)C1)NCC1(O)CCC1 (stereo unspecified) | -0.128
10 | O=S(=O)(NCCc1ccccc1F)N1CCOCC1 | -1.7
11 | c1cnn(C2CN(c3nc(-c4ccncc4)nc4c3CCC4)C2)c1 | -43
12 | O=C(NCc1nc(C2CC2)no1)N1CCOC(c2cccc(F)c2)C1 (stereo unspecified) | -44.6
13 | Cc1nn(C)c(Cl)c1C1CCCN1C(=O)c1ccc(N(C)C)nn1 (stereo unspecified) | -9.01
14 | COC(C(=O)N1CCN(Cc2noc(C)n2)CC1)c1ccccc1 (stereo unspecified) | -1.8
15 | Cc1ccc(S(=O)(=O)n2ccc(C(=O)NCC(F)(F)F)c2)cc1 | -4.78
16 | Cc1nnc2n1CCN(C(=O)c1cnc(C3CC3)s1)C2 | -5.19
17 | CCc1ccsc1C(=O)N1CCS(=O)(=O)CC1 | 5.36
18 | CCNC(=O)CNS(=O)(=O)c1cc(Br)ccc1F | -55.4
19 | CC(C)NC(=O)CC(C)NCc1ccc(F)cc1Cl (stereo unspecified) | -40.7
20 | COc1cccc(CN(C)C(=O)CN2CC(n3nc(C)cc3C)C2)c1 | -1.38
21 | COCC1CN(CCc2ccc(OC)c(OC)c2)Cc2c1cnn2C (stereo unspecified) | -105
22 | CN(C)C(=O)CN1CCC2(CCCN(Cc3ccoc3)C2)C1=O (stereo unspecified) | -103
23 | Cc1cc(=O)c2ccccc2n1CC1CCN(C(C)C)C1 (stereo unspecified) | 4.64

Row | Structure (SMILES) | cytotoxicity at 10 µM [%]
24 | COc1coc(CN2CCCC3(CCC(=O)N(C4CC4)C3)C2)cc1=O (stereo unspecified) | -39.9
25 | Cc1ccc(-c2cn[nH]c2C2CCCN(c3cnccn3)C2)cc1 (stereo unspecified) | 73.6
26 | CCOC(=O)CCNC(=O)N1CCOC(Cc2cccc(OC)c2)C1 (stereo unspecified) | -1.13
27 | CC(NC(=O)c1ccc(=O)n(C)c1)c1ccccc1-n1cccn1 (stereo unspecified) | 2.68
28 | OCCC1CN(c2ncnc3[nH]cnc23)CCN1Cc1cccs1 (stereo unspecified) | 12.8
29 | CCN(Cc1ccncc1)c1cc(C2CCCNC2)nc(C)n1 (stereo unspecified) | -5.21
30 | CNc1ncccc1CN1CCN2CCN(C)CC2C1 (stereo unspecified) | -2.46
31 | COc1nccnc1N1CCC(C(=O)O)(n2ccc(C(C)(C)C)n2)CC1 | -4.05
32 | CC1CCCN(CCCNC(=O)c2ccc(N(C)S(C)(=O)=O)cc2Cl)C1 (stereo unspecified) | -2.28
33 | Cc1nccn1-c1cccc(C2CCCN(C(=O)c3cc[nH]n3)C2)n1 (stereo unspecified) | 0.481
34 | COc1ccc(CNC(=O)NC(C)(C(=O)O)c2ccco2)cc1F (stereo unspecified) | 0.808
35 | CCc1nnsc1C(=O)N1CCCC(n2ccnc2C(C)C)C1 (stereo unspecified) | -16
36 | Cc1cnn(C2CCCN(C(=O)Cc3c(C)nn(C)c3C)C2)c1 (stereo unspecified) | -6.71
37 | NC(=O)c1ccc(C(=O)N2CCCCC2Cn2cccn2)s1 (stereo unspecified) | 0.977
38 | CN1CCCc2cc(CNC(=O)c3cc[n+]([O-])cc3)ccc21 | -1.11
39 | Cc1nc(CN(C)C2CCN(CCn3cc(C#N)cn3)C2)no1 (stereo unspecified) | -3.82
40 | O=C(NCCc1ccc(Cl)s1)NCc1nnc2n1CCC2 | -7.15
41 | Cc1nc(C)n(CC2CCCN(CCc3ccccn3)C2)n1 (stereo unspecified) | -1.59
42 | CC(C)COCC(NC(=O)c1cc[nH]n1)c1ccco1 (stereo unspecified) | -4.72
43 | CC(C)NC(=O)[C@@H]1C[C@@H]2CCN(Cc3ccoc3)C[C@H]2O1 | -109
44 | COCCN1CCOCC12CCN(c1nccs1)CC2 | -102
45 | COCCN1CCN(c2cccc(C)n2)Cc2ccc(C)nc21 | -106
46 | CN(C)CCN1C[C@@H]2CN(c3ccccc3)C[C@@H]2C1=O | -94

Reference: ChEMBL document CHEMBL4513216, “Probing the Open Global Health Chemical Diversity Library for Multistage-Active Starting Points for Next-Generation Antimalarials” (ACS Infect Dis, 2020)
